This is a sample that favours compounds with a hit; in the whole collection about 1% have one here.
thrombin 1536: thrombin (human) inhibition | AID 1046 | P00734 | alpha-thrombin, Boc-VPR-AMC fluorogenic substrate cleavage | actives 0.26% (n = 220,000) | inhibition, % at 5 µM;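 active = inhibition at or above 40%; inactive = inhibition below 40%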;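 also: 0% = enzyme with no compound and 100% = wells without enzyme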
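Test system: human alpha-thrombin; medium: pH 7.5 Tris-saline with Tween 20; times: reaction at room temperature; signal: AMC fluorescence at 355 nm excitation and 460 nm emission; also added: Boc-VPR-AMC substrate, 15 µM final; dosing: one concentration per compound, 5 µM, with 0.2% DMSO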
hK5 inh: blocks human kallikrein 5 protease activity; Q9Y337; recombinant hK5, fluorogenic AMC substrate cleavage; inhibition, % at 5 µM; actives 0.59% (n = 210,000);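 active = inhibition of 40% or more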;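 also: 0% = enzyme controls without compound and 100% = no-enzyme blanks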
FXIa inh 1536: inhibitors of human coagulation factor XIa; P03951; purified FXIa, Boc-Glu-Ala-Arg-AMC fluorogenic substrate; inhibition, % at 5 µM; actives 0.14% (n = 220,000); AID 798;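 active = inhibition of at least 40%; inactive = inhibition below 40%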;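 also: fluorescence of freed AMC excited at 355 nm; 0% = enzyme without compound and 100% = no enzyme blank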
FXIIa inh: inhibitors of human coagulation factor XIIa; AID 800; purified FXIIa, Boc-QGR-AMC fluorogenic substrate, 2 h; inhibition, % at 5 µM; actives 0.3% (n = 220,000); in the data active = inhibition above about 40%;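 also: 0% = enzyme with no compound and 100% = blank without enzyme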
Target sequence (P00748 20-372 limits assumed): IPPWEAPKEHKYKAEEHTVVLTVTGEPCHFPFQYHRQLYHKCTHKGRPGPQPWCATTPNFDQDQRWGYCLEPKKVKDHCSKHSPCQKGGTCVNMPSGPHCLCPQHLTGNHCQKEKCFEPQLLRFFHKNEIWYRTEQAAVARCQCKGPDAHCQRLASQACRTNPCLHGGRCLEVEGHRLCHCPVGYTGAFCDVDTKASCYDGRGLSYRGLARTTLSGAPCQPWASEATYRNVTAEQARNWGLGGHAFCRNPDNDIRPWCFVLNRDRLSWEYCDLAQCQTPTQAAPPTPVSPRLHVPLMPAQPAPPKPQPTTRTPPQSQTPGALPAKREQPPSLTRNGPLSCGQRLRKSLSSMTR
Target sequence (P00748 373-615 limits assumed): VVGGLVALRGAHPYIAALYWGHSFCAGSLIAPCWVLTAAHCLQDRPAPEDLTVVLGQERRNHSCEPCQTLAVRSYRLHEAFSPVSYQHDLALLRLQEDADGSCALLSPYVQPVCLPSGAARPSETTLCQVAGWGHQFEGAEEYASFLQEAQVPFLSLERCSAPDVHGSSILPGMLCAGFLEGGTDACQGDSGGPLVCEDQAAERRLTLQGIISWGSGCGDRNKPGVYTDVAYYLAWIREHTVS
Numbers without * were called inactive.

What do the screens show for `Cc1c(-c2cccs2)[n+](=O)c2c(n1[O-])CCC2`?
thrombin 1536: 40*; hK5 inh: 60*; FXIa inh 1536: 17; FXIIa inh: 34

What do the screens show for `COc1ccc(CN(C(=O)c2snc(C(N)=O)c2N)C(C(=O)NC(C)(C)C)c2ccco2)cc1` (stereo not given)?
thrombin 1536: -3; hK5 inh: 11; FXIa inh 1536: -9; FXIIa inh: 43*

How did COc1ccc(C2SCC(=O)N2c2c(C)n(C)n(-c3ccccc3)c2=O)cc1 (stereo not given) do in these assays?
thrombin 1536: 7; hK5 inh: -14; FXIa inh 1536: 5; FXIIa inh: 17

Results for Nc1sc2c(c1C(=O)NC1CCS(=O)(=O)C1)CCC2 (stereo not given) ?
thrombin 1536: 19; hK5 inh: 45*; FXIa inh 1536: 7; FXIIa inh: 20

How did CC(C(=O)NCc1ccccn1)N1C(=O)c2ccccc2C1=O (stereo not given) do in these assays?
thrombin 1536: 104*; hK5 inh: 34; FXIa inh 1536: 18; FXIIa inh: 13

What do the screens show for `COc1ccc(Cl)cc1NC(=O)C1(c2cccs2)CCOCC1`?
thrombin 1536: 4; hK5 inh: -12; FXIa inh 1536: -2; FXIIa inh: 4

How did CCOC(=O)c1ccc(NC(=O)NC2CCN(CC(=O)NCc3ccc4c(c3)OCO4)CC2)cc1 do in these assays?
thrombin 1536: 43*; hK5 inh: 30; FXIa inh 1536: 10; FXIIa inh: 14

Results for Cc1cc(=O)oc2cc(OCC(=O)Nc3nnc(CC(C)C)s3)ccc12 ?
thrombin 1536: -6; hK5 inh: 12; FXIa inh 1536: -4; FXIIa inh: 4

How did CCOC(=O)CCC(=O)NCc1ccc2c(c1)cc(C)n2C do in these assays?
thrombin 1536: 5; hK5 inh: 54*; FXIa inh 1536: -2; FXIIa inh: 16

How did c1ccc(Nc2cccc(Nc3ccccc3)c2)cc1 do in these assays?
thrombin 1536: 14; hK5 inh: 48*; FXIa inh 1536: 10; FXIIa inh: 17

Results for CCOc1ccccc1C(=O)Nc1nnc(SCC(=O)N2CCOCC2)s1 ?
thrombin 1536: 55*; hK5 inh: 43*; FXIa inh 1536: 32; FXIIa inh: 25

What do the screens show for `Clc1ccc(Cn2ncc3c(N4CCCC4)ncnc32)cc1`?
thrombin 1536: 9; hK5 inh: 44*; FXIa inh 1536: 1; FXIIa inh: 8

What do the screens show for `O=C(NNc1cc(N2CCOCC2)nc(N2CCOCC2)n1)c1ccc([N+](=O)[O-])cc1`?
thrombin 1536: 3; hK5 inh: 68*; FXIa inh 1536: 31; FXIIa inh: 22

Results for COc1ccc(NC(=O)CC2C(=O)N(C)C(=S)N2Cc2ccncc2)cc1 (stereo not given) ?
thrombin 1536: 5; hK5 inh: -12; FXIa inh 1536: 0; FXIIa inh: 4

What do the screens show for `Cc1ccc(C(C)C)c(OCC(=O)N/N=C/c2cccn2C)c1`?
thrombin 1536: -3; hK5 inh: 2; FXIa inh 1536: 0; FXIIa inh: 7

Results for O=C(/C=C/c1cccc(Br)c1)Nc1nn[nH]n1 ?
thrombin 1536: 5; hK5 inh: 5; FXIa inh 1536: 13; FXIIa inh: 13

How did COc1cc(S(=O)(=O)N2CCOCC2)ccc1NC(=O)COC(=O)COc1ccccc1 do in these assays?
thrombin 1536: 50*; hK5 inh: -2; FXIa inh 1536: -1; FXIIa inh: 5

Results for CCOc1cccc2c1OC(c1cc(OC)c(OC)c(OC)c1)N1N=C(c3ccc(C)o3)CC21 (stereo not given) ?
thrombin 1536: -4; hK5 inh: 0; FXIa inh 1536: 5; FXIIa inh: 17

Results for CC(CCC(=O)O)C1CC[C@@]2(C)C3C(=O)CC4C(C)(C)C(O)CC[C@]4(C)C3C(=O)C[C@]12C (stereo not given in full) ?
thrombin 1536: -2; hK5 inh: 13; FXIa inh 1536: 0; FXIIa inh: 9

How did Cc1ccccc1-n1c(SCc2c(C)noc2C)nnc1-c1cccnc1 do in these assays?
thrombin 1536: 33; hK5 inh: 52*; FXIa inh 1536: 6; FXIIa inh: 15

What do the screens show for `CCC(=O)Oc1ccc2c(C)c(Cl)c(=O)oc2c1`?
thrombin 1536: 47*; hK5 inh: 17; FXIa inh 1536: 6; FXIIa inh: 32

How did Cn1nnnc1SCC(=O)N1CCc2ccccc2C1 do in these assays?
thrombin 1536: 25; hK5 inh: 59*; FXIa inh 1536: 11; FXIIa inh: 35

What do the screens show for `Clc1nc(Cl)nc(NCCC2=CCCCC2)n1`?
thrombin 1536: -1; hK5 inh: -5; FXIa inh 1536: 4; FXIIa inh: 7

What do the screens show for `CCOC(=O)C(=CNc1ccc2c(c1)CCN2C(C)=O)C(=O)OCC`?
thrombin 1536: 1; hK5 inh: 7; FXIa inh 1536: 7; FXIIa inh: 15

Results for CCOC(=O)CSc1nnc(-c2ccco2)n1-c1ccc(C)cc1 ?
thrombin 1536: 29; hK5 inh: 45*; FXIa inh 1536: 1; FXIIa inh: 2

How did CCn1cc(C(=O)NCc2ccco2)c(=O)c2cc(S(=O)(=O)N3CCCCCC3)ccc21 do in these assays?
thrombin 1536: 41*; hK5 inh: -4; FXIa inh 1536: -2; FXIIa inh: 16

How did COCCCNC(=O)CCCn1c(=O)c2ccccc2n(Cc2cccc([N+](=O)[O-])c2)c1=O do in these assays?
thrombin 1536: -9; hK5 inh: -8; FXIa inh 1536: -2; FXIIa inh: 8

How did O=Nc1ccc(NOC(=O)c2ccc(Br)cc2)cc1 do in these assays?
thrombin 1536: 1; hK5 inh: 2; FXIa inh 1536: 5; FXIIa inh: 39

What do the screens show for `O=C(NCc1ccco1)c1ccc2c(c1)CCO2`?
thrombin 1536: 32; hK5 inh: 53*; FXIa inh 1536: 10; FXIIa inh: 52*

Results for CCc1nc(NCC2CCCN2CC)c2nnn(Cc3ccccc3F)c2n1 (stereo not given) ?
thrombin 1536: -1; hK5 inh: -5; FXIa inh 1536: 3; FXIIa inh: 11

Results for Brc1cccc(/C=N/Nc2nn[nH]n2)c1 ?
thrombin 1536: 18; hK5 inh: 40; FXIa inh 1536: 102*; FXIIa inh: 43*

Results for COc1ccc(S(=O)(=O)Nc2ccc(NC(C)=O)cc2)cc1[N+](=O)[O-] ?
thrombin 1536: 14; hK5 inh: -3; FXIa inh 1536: 1; FXIIa inh: 10

Results for O=C1C=C(NCc2ccc(Cl)cc2)CCC1 ?
thrombin 1536: 14; hK5 inh: 50*; FXIa inh 1536: 5; FXIIa inh: 23

How did CCc1ccc(-c2nc(CS(=O)CC(=O)O)c(C)o2)cc1 (stereo not given) do in these assays?
thrombin 1536: 0; hK5 inh: 2; FXIa inh 1536: 2; FXIIa inh: 10

What do the screens show for `Cn1nccc1NC(=O)Nc1cccc(Cl)c1`?
thrombin 1536: -2; hK5 inh: 2; FXIa inh 1536: 2; FXIIa inh: 13

How did COc1ccccc1CN(CC(=O)NCc1ccco1)C(=O)CNS(=O)(=O)c1ccc(C)cc1 do in these assays?
thrombin 1536: 56*; hK5 inh: -5; FXIa inh 1536: 8; FXIIa inh: 21

How did COc1ccc(OC)c(S(=O)(=O)N2CCCCCC2)c1 do in these assays?
thrombin 1536: 4; hK5 inh: -20; FXIa inh 1536: 6; FXIIa inh: 9

Screening data from PubChem BioAssay.
